Source: PubChem BioAssay
TRPC4 inh – TRPC4 (mouse) channel inhibition; HEK293 TRPC4beta/mu-opioid, DAMGO-evoked Fluo4 calcium flux; active compounds read low; B-score at 10 µM; 0.39% of 300,000 active;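 active = B-score over 3 SD under the library average, no early fluorescence shift, positive overall ratio signal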
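Assay system: Stable TRPC4beta/mu-opioid receptor HEK293 cells | Reagent: DAMGO in two steps, submaximal then maximal | Compound dosing: Single concentration per test compound | Signal: Fluo4 Ca2+ flux fluorescence | Evaluation: Per-well B score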
TRPC4 PAM – allosterically enhances the mouse TRPC4 cation channel. HEK293 TRPC4beta/mu-opioid, DAMGO EC20, Fluo-4 Ca2+ flux; active compounds read high. B-score at 10 µM. 0.42% of 310,000 active. AID 2227;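 active = B-score of calcium response area above 5 SD of library B-scores, with initial fluorescence ratio within 5 SD of library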;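 also: B-score of integrated fluorescence ratio over time as area under calcium response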
TRPC6 act – activates the mouse TRPC6 cation channel; Q61143; HEK293-TRPC6 membrane potential dye fluorescence; active compounds read high; B-score at 10 µM; 0.13% of 310,000 active;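 active = B-score of the integrated fluorescence ratio above library mean plus 3 SD, and starting fluorescence ratio within library mean plus 5 SD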;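 also: higher score means more depolarization so channel activation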
Target sequence (Q61143 whole entry, looked up): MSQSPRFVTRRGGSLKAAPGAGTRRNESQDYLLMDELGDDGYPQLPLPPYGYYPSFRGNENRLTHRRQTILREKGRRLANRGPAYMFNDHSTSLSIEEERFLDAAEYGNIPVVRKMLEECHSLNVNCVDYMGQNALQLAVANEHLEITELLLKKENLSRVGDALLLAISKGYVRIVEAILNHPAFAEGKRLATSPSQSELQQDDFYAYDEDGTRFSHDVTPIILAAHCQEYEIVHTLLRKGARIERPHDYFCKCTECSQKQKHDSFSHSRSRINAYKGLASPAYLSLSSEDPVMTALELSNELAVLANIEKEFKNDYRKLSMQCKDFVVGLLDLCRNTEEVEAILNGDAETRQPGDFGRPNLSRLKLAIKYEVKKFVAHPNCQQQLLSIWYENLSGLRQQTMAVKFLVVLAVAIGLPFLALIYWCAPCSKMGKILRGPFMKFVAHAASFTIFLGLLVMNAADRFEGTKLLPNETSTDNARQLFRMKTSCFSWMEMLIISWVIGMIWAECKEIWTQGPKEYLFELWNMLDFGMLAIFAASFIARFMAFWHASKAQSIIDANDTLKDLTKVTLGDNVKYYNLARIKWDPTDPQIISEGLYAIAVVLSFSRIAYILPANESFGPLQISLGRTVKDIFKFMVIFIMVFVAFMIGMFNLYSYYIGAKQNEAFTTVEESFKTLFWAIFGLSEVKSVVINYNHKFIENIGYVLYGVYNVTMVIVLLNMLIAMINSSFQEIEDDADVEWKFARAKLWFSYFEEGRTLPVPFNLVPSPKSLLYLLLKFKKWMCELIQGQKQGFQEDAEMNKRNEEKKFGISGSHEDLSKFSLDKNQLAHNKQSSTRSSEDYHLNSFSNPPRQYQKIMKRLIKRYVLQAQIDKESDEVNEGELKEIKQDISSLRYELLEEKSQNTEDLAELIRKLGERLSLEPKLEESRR
TRPC6 inh – inhibitors of mouse TRPC6 channel; B-score at 10 µM; 1.1% of 310,000 active; HEK293-TRPC6, membrane potential dye, ACh-evoked depolarization; active compounds read low;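 active = B-score under library mean minus 3 SD, initial fluorescence not abnormally high, positive integrated signal ratio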;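 also: B-score derived from integrated fluorescence ratio over the kinetic read; more negative B-score means stronger inhibition of depolarization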
TRPC4 act – TRPC4 (mouse) channel activation; Q9QUQ5; HEK293 TRPC4beta/mu-opioid, Fluo4 calcium fluorescence; active compounds read high; B-score at 10 µM; 0.49% of 310,000 active;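 active = B-score above 5 SD of library B-scores, and initial fluorescence ratio not above library mean plus 5 SD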;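 also: positive B-score marks a calcium rise read as TRPC4 activation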
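system = HEK293 cells stably co-expressing mouse TRPC4beta and mu-opioid receptor | schedule = Fluo4 dye loading 45 min at room temperature, 110 s recording | measure = B-scored integrated calcium fluorescence ratio | signal = Fluo4 calcium-sensitive dye fluorescence, kinetic, 1 Hz baseline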
TRPC4 spec 2 – mouse TRPC4 off-target activity of TRPC6 inhibitors, second screen; shares compounds with TRPC6 inh; HEK293 TRPC4/MOR, membrane potential dye fluorescence; channel activated by saturating DAMGO dose; inhibition, % at 10 µM; 42% of 920 active; AID 2776;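 active = compounds whose fluorescence signal differed from control wells by over 3 SD, either direction, in both duplicate plates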
TRPC4 spec – tests whether TRPC6 inhibitors also affect mouse TRPC4 | AID 2777 | activity change, negative = inhibition, % at 10 µM | shares compounds with TRPC6 inh | 61% of 920 active | HEK293 TRPC4/mu-opioid, membrane potential fluorescence;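 active = rise or fall in signal beyond 3 SD of buffer-only wells in both replicate plates, either sign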;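 also: integrated kinetic ratio of fluorescence range over baseline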
HEK293 MPD ctr 2-1 – second check of TRPC6 inhibitor effects in parental HEK293 cells; shares compounds with TRPC6 inh; parental HEK293 membrane potential dye fluorescence; maximal acetylcholine challenge after compound addition; signal change vs control, % at 10 µM; 31% of 920 active; AID 2779;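 active = membrane potential signal moving either way by over 3 SD of the maximum-effect control, in both duplicate plates, meaning non-specific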
HEK293 MPD ctr-1 – parental HEK293 nonspecific activity of TRPC6 inhibitors; shares compounds with TRPC6 inh; parental HEK293 membrane potential dye fluorescence; membrane potential signal change, % at 10 µM; 60% of 920 active; AID 2780;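 active = membrane potential signal shifting up or down by more than 3 SD of buffer-only wells, on both duplicate plates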
HEK293 MPD ctr-2 – parental HEK293 nonspecific activity of TRPC6 modulators. shares compounds with TRPC6 inh. membrane potential dye fluorescence. membrane potential signal change, % at 10 µM. 51% of 2,400 active. AID 488924;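 active = membrane potential signal moves up or down beyond 5 SD from buffer-only wells, on both duplicate plates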
HEK293 MPD ctr 2-2 – second check of TRPC6 modulator effects in parental HEK293 cells; shares compounds with TRPC6 inh; membrane potential dye fluorescence; after compound, maximal acetylcholine stimulation; inhibition, % at 10 µM; 14% of 2,400 active; AID 488926;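 active = membrane potential signal drops by more than 5 SD from the mean control signal, in both duplicate plates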;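 also: plate controls were acetylcholine ECmax control wells for no effect and buffer only wells for full effect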
TRPC4/MOR mod – mouse TRPC4 off-target activity of TRPC6 modulators; HEK293 TRPC4/mu-opioid, membrane potential fluorescence; AID 488927; percent change from control (negative = decrease, positive = increase), % at 10 µM; shares compounds with TRPC6 inh; 69% of 2,400 active;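 active = membrane potential signal moved up or down beyond 5 SD of buffer control wells, in both duplicate plates, actives on both sides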;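 also: plate controls were assay buffer wells for no effect and DAMGO maximal-effect wells for full effect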
TRPC4 ctr inh 2 – second selectivity test of TRPC6 modulators against mouse TRPC4 | 55% of 2,400 active | inhibition, % at 10 µM | shares compounds with TRPC6 inh | HEK293 TRPC4/mu-opioid, membrane potential dye fluorescence; stimulated with maximal-effect DAMGO | AID 488928;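 active = drop in membrane potential signal beyond 5 SD of the control wells in both duplicate plates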;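 also: TRPC4 counter screen for TRPC6 hits run under conditions tuned for TRPC6 not TRPC4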
TRPC6 inh conf – confirmation of mouse TRPC6 inhibitors | 43% of 3,300 active | inhibition, % at 10 µM | HEK293-TRPC6, membrane potential dye, ACh-evoked depolarization | AID 488960 | shares compounds with TRPC6 inh;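 active = fluorescence ratio falls more than 5 SD below the full-stimulation control mean, in both duplicate runs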;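 also: integrated fluorescence ratio of peak minus minimum over baseline after agonist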
TRPC6 act confirm – mouse TRPC6 activator confirmation; shares compounds with TRPC6 inh; HEK293-TRPC6 membrane potential dye fluorescence, FDSS; activation, % at 10 µM; 11% of 2,800 active; AID 488961;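 active = ratio signal rise beyond 5 SD above unstimulated control wells' mean, seen in both duplicate runs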;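 also: plate controls were buffer EC0 wells for no effect and acetylcholine ECmax response for full effect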
The depositor's hits bear a star; i = inactive; nt = no result given. A selection: hits, their analogues and other compounds. The true share with any hit is near 2.3%.

SMILES	TRPC4 inh	TRPC4 PAM	TRPC6 act	TRPC6 inh	TRPC4 act	HEK293 MPD ctr-2	HEK293 MPD ctr 2-2	TRPC4/MOR mod	TRPC4 ctr inh 2	TRPC6 inh conf	TRPC6 act confirm	others
COc1ccc2c(COC(=O)CCS(=O)(=O)c3ccc(C)cc3)cc(=O)oc2c1	i	i	i	-5.34*	i	i	i	i	i	i	i
O=C(COC(=O)c1cc[n+]([O-])cc1)Nc1ccc([N+](=O)[O-])cc1Cl	i	i	i	-8.89*	i	-314.0%*	i	-52.5%*	62.0%*	44.0%*	i
COC(=O)C1(C)NC(c2ccc(OC)cc2)C2C(=O)N(c3ccccc3)C(=O)C21 (stereo not drawn)	i	i	i	-7.78*	i	nt	nt	nt	nt	i	i	TRPC4 spec 2=i;TRPC4 spec=i;HEK293 MPD ctr 2-1=i;HEK293 MPD ctr-1=i
CCOC(=O)C1=C(N)OC2=C(C(=O)CC(C)(C)C2)C1c1ccc(C)s1 (stereo not drawn)	i	i	i	i	i	nt	nt	nt	nt	nt	nt
O=C(COc1ccccc1[N+](=O)[O-])N/N=C/c1cccs1	i	i	i	i	i	nt	nt	nt	nt	nt	nt
CCOC(=O)N1CCN(C(=O)Cn2nc(-c3ccc(Cl)cc3)ccc2=O)CC1	i	i	i	-6.8*	i	nt	nt	nt	nt	56.8%*	nt	TRPC4 spec 2=i;TRPC4 spec=0.5%*;HEK293 MPD ctr 2-1=i;HEK293 MPD ctr-1=2.3%*
Cc1ccc(C2N(c3ccccc3)C(=S)N3CCCN23)cc1 (stereo not drawn)	i	i	i	-7.51*	i	nt	nt	nt	nt	69.8%*	i	TRPC4 spec 2=i;TRPC4 spec=i;HEK293 MPD ctr 2-1=i;HEK293 MPD ctr-1=i
N#Cc1ccc(-c2cn(-c3ccccc3)c3[n+]2CCCS3)cc1	i	i	i	-5.96*	i	-213.5%*	i	-35.0%*	38.0%*	i	i
CC(=O)N1[C@H](Cc2ccccc2)C=C[C@]1(C)C(=O)NCc1ccccn1	i	i	i	i	i	nt	nt	nt	nt	nt	nt
Cc1ccc(NC(=S)Nc2ccc(Cl)c(Cl)c2)c(OC(F)F)c1	i	i	i	i	i	nt	nt	nt	nt	nt	nt
Cc1nnnn1/C(=C\c1ccccc1)C(=O)OCC(=O)NC1CCCCC1	i	i	i	i	i	nt	nt	nt	nt	nt	nt
CC(=O)Oc1ccc2occ(/C=N/c3cc(=O)[nH]c(=S)[nH]3)c(=O)c2c1	i	i	i	i	i	nt	nt	nt	nt	nt	nt
CC(C)c1ccc(/C=C/c2[nH]c(=O)[nH]c(=O)c2[N+](=O)[O-])cc1	i	i	i	i	i	nt	nt	nt	nt	nt	nt
CC(=O)N1CCC(O)(c2ccc3c(c2)OCO3)CC1	i	i	i	i	i	nt	nt	nt	nt	nt	nt
Cc1cc2c(s1)Nc1ccccc1N=C2N1CCN(C)CC1	i	i	i	-6.04*	i	i	i	i	i	58.5%*	i
Cc1ccc2nc(C)cc(Nc3ccc4c(c3)OCCO4)c2c1	-8*	i	i	-6.34*	i	-72.0%*	i	i	67.0%*	64.0%*	i
C/C(=N\NC(=S)NC(C)C)c1ccccc1OC(F)F	i	i	i	-8.85*	i	nt	nt	nt	nt	i	i	TRPC4 spec 2=i;TRPC4 spec=i;HEK293 MPD ctr 2-1=i;HEK293 MPD ctr-1=i
Cc1ccc(C(=O)Nc2ccc(N3CCCC3)cc2)cc1	i	i	i	i	i	nt	nt	nt	nt	nt	nt
O=C(Nc1ccc(Cl)cc1)c1ccc(-n2cncn2)c([N+](=O)[O-])c1	i	i	i	-5.49*	i	-106.5%*	i	i	56.0%*	i	i
COc1ccccc1NNC(=O)c1cccnc1Oc1ccccc1	i	i	i	i	i	nt	nt	nt	nt	nt	nt
CCN(CC)C(=O)COCc1cc(-c2ccc3c(c2)OCO3)on1	i	i	i	-7.01*	i	nt	nt	nt	nt	i	i	TRPC4 spec 2=i;TRPC4 spec=i;HEK293 MPD ctr 2-1=i;HEK293 MPD ctr-1=i
CCc1ccc(OCC2NCCc3cc(OC)c(OC)cc32)cc1 (stereo not drawn)	i	i	i	-5.82*	i	i	i	i	45.5%*	i	i
COc1ccc(-n2nc(C(=O)NCC(=O)NCCC3=CCCCC3)c3ccccc3c2=O)cc1OC	i	i	i	i	i	nt	nt	nt	nt	nt	nt
Cc1cccc(-c2nsc(SCC(=O)Nc3nccs3)n2)c1	i	i	i	-5.7*	i	i	i	i	i	i	i
COC(=O)Cc1sc(-c2ccccn2)nc1-c1ccccc1	i	i	i	-5.66*	i	i	i	12.5%*	i	i	i
COC(=O)c1[nH]c2ccccc2c1NC(=O)CN1CCN(Cc2ccc3c(c2)OCO3)CC1	i	i	i	-5.62*	i	i	i	i	66.0%*	57.0%*	i
O=C(O)Cc1sc(-c2ccccc2Cl)nc1-c1ccccc1	i	i	i	-6.18*	i	i	i	i	i	i	i
COc1ccccc1CNC1CCCc2ccccc21 (stereo not drawn)	i	i	i	-7.43*	i	nt	nt	nt	nt	64.8%*	nt	TRPC4 spec 2=i;TRPC4 spec=19.9%*;HEK293 MPD ctr 2-1=i;HEK293 MPD ctr-1=9.1%*
